# OXTR potentiator = human OXTR potentiation; P30559; CHO-OTR cells, Fluo-8 calcium fluorescence, potentiator mode; 0% = oxytocin EC15, 100% = EC100; activation, % at 3 µM; hit rate 0.061% among 320,000;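 active = activation above that plate's cutoff, the mean activation of tested compounds plus 3 SD, cut at about 6.6% in these data, passing the limit was not always enough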;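 also: 100% uses oxytocin at 75 nM as the full agonist control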
# Target sequence (P30559 whole entry, looked up): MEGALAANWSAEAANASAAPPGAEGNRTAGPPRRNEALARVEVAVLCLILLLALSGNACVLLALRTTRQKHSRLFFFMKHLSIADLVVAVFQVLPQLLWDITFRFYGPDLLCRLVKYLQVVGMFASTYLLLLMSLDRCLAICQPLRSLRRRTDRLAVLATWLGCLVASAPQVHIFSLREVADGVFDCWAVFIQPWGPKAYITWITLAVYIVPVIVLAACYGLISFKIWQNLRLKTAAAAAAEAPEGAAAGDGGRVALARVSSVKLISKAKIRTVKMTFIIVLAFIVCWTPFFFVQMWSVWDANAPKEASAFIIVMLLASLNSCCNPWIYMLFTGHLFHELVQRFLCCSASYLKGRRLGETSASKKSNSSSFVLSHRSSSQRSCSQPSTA
#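 Assay system: CHO cell line stably expressing human OTR. Reagent: EC15 oxytocin agonist. Dosing: single dose, 3.0 µM nominal final compound concentration. Timing: compound 6 min at room temperature before oxytocin, 100 s read. Signal: kinetic Fluo-8 calcium fluorescence. Controls: oxytocin EC15 low and EC100 high.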
# TRPML3 agonist = agonists of human TRPML3 channel; Q8TDD5; hit rate 0.29% among 220,000; HEK293 TRPML3-YFP, Fluo-8 calcium fluorescence; 100% = the carbachol control signal; activation, % at 3 µM;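 active = activation above its plate's cutoff, the mean activation of the plate's test wells plus 3 SD, cut at about 12% in these data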;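 also: 0% = DMSO only wells and 100% = carbachol wells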
#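 Material: TRPML3-YFP stable HEK293 cells | Dosing: One concentration, 3 µM nominal, 0.3% DMSO | Timing: 125 s total fluorescence read per well | Technique: Fluo-8 calcium dye fluorescence, ex 470-495, em 515-575 nm | Measure: Percent activation from peak-to-basal fluorescence ratio, scaled between DMSO and carbachol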
# OXTR ag = human OXTR agonism | activation, % at 3 µM | CHO-OTR cells, Fluo-8 calcium fluorescence; normalized: DMSO 0%, oxytocin 100% | hit rate 0.32% among 320,000 | P30559;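 active = activation above the mean of all tested compounds plus 3 SD, cutoff set per screening run, cut at about 20% in these data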;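 also: peak over basal fluorescence ratio from a 100 s FLIPR kinetic read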
# zfTRPN1 agonist = zebrafish TRPN1 (NompC) channel agonism; HEK293 zebrafish TRPN1-YFP, Fluo-8 calcium fluorescence; 100% = response to 87 µM carbachol; activation, % at 3 µM; hit rate 0.18% among 220,000; AID 1424;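 active = activation above its plate's cutoff, the mean activation of test wells on that plate plus 3 SD, cut at about 19% in these data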;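 also: 0% = DMSO alone and 100% = 87 µM carbachol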
#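 Material: zebrafish TRPN1-YFP in HEK293 cells. Doses: one dose of 3 µM, 0.3% DMSO. Incubation: dye 1 h 37 °C plus 30 min RT. Measured by: intracellular calcium fluorescence with Fluo-8.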
# V1R ag counter = V1a receptor agonism, counter-screen for OXTR agonists. P37288. CHO-V1R cells, Fluo-8 calcium fluorescence, agonist mode; 0% DMSO, 100% 3 nM vasopressin. activation, % at 3 µM. hit rate 0.25% among 320,000;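 active = activation above the mean activation of all tested compounds plus 3 SD, per screening run, cut at about 20% in these data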;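 also: signal is peak over basal fluorescence ratio across a 100 second FLIPR read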
# CRFBP-R2 agonist = CRF-BP/CRF-R2 complex agonism; hit rate 0.46% among 350,000; activation, % at 13.2 µM; HEK293 CRF-R2/CRF-BP, calcium dye fluorescence (FLIPR); percent of saturating CRF peptide response;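 active = activation of at least 50%, plus an integration ratio under a set limit after plate pattern correction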;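 also: plate controls were neutral control wells without compound for no effect and CRF at EC100 for full effect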
# Active calls of the source: *; · = no result shown. In the library only some 0.85% were active in any assay of this set; here they are far more common.
SMILES,OXTR potentiator,TRPML3 agonist,OXTR ag,zfTRPN1 agonist,V1R ag counter,CRFBP-R2 agonist
COC(=O)c1ccc(CNC(=O)C2CCC(=O)N(CCc3ccccn3)C2)cc1 (configuration not stated),·,·,·,·,·,1.6
Oc1ccc(Cl)cc1/C=N/c1nccs1,-9.1,0.4,-0.4,0.0,-0.2,4.2
CCOc1ccccc1CN1CCC(N2CCOCC2)CC1,-12.3,·,-0.2,·,0.9,-1.4
CC(C)(C)OC(=O)n1cc(CCO)c2ccccc21,-1.7,·,0.9,·,1.2,4.8
O=C(c1ccc(NC(=S)NCc2ccc(Cl)cc2)cc1)N1CCCCC1,-11.7,1.4,21.3*,1.7,20.7*,7.3
C[C@H]1CN([C@@H](C)CO)C(=O)CCCn2nncc2CO[C@H]1CN(C)S(=O)(=O)c1ccc2c(c1)OCCCO2,·,·,·,·,·,-0.5
O=c1cc(C(F)(F)F)[nH]c2ccc(C(F)(F)F)cc12,-14.5,2.4,12.9,7.8,15.0,45.6
COC(=O)Cn1c(C)c(/C=C/c2cc[n+](C)cc2)c2ccccc21,·,·,·,·,·,39.3
CCN(CC)c1ccc2cc(C#N)c(=O)oc2c1,-4.6,1.0,-0.2,0.7,1.1,102.1*
O=C1CN(C(=O)COC(=O)c2ccccc2Br)c2ccccc2N1,-4.8,·,-0.2,·,0.5,-1.6
CCn1c(C)c(C(C)=O)c(N2CCN(C(c3ccccc3)c3ccccc3)CC2)nc1=S,0.1,1.0,0.0,1.7,0.4,2.4
CCN(CC)c1ccc(C=Nc2ccc(N(C)C)cc2)c(O)c1,-7.6,0.1,-1.7,0.3,-1.0,50.7*
O=c1cc(O)c2ccc(O)cc2o1,-1.9,-0.4,-0.1,-1.6,0.1,4.0
OC(c1cc(-c2ccc(C(F)(F)F)cc2)nc(C(F)(F)F)c1)C1CCCCN1 (configuration not stated),-12.8,5.3,22.6*,7.2,26.2*,43.3
CC[n+]1ccc(/C=C/c2c[nH]c3ccccc23)cc1,-6.6,·,2.5,·,3.6,60.9*
N#CC1=C(N)Oc2ccc3ccc(O)cc3c2C1c1ccsc1 (configuration not stated),·,4.2,·,10.7,·,70.6*
CCN(CC)c1ccc(N=Cc2ccc(N(CC)CC)cc2O)cc1,-6.0,-0.5,-1.1,-1.8,-1.0,93.9*
O=C(CCC(=O)Nc1ccccc1)N/N=C/c1cccnc1,0.4,·,1.5,·,-0.1,3.9
COc1ccccc1N/C(N)=N/c1nc(C)cc(C)n1,6.9,2.0,1.5,3.0,1.7,9.2
CN1CCN(c2ccc(S(=O)(=O)N3CCCCC3)cc2NC(=O)Cc2ccc(Cl)cc2)CC1,-14.4,1.1,21.0*,4.0,26.2*,15.2
COC(=O)c1sc(-c2ccc(Cl)cc2)cc1NC(=O)COCC(=O)O,-2.4,2.4,0.5,3.5,0.8,-0.2
COc1ccc(C2=CC(c3ccco3)n3ncnc3N2)cc1 (configuration not stated),·,1.1,·,0.6,·,170.1*
CCN(CC)c1ccc(/C=C2/C(=O)c3ccc(C(=O)O)cc3C2=O)cc1,-12.3,19.1*,135.4*,34.5*,70.2*,215.4*
CCOc1ccc(-c2c(C(=O)N/N=C(\C)c3ccco3)nnn2-c2nonc2N)cc1,-19.1,·,25.8*,·,23.1*,-0.6
O=C1CSC(=S)N1N=Cc1c(F)cccc1Cl,·,·,·,·,·,55.2*
SMILES,OXTR potentiator,TRPML3 agonist,OXTR ag,zfTRPN1 agonist,V1R ag counter,CRFBP-R2 agonist
N#Cc1ccc(C(=O)N2CCC3CC2c2cc(N4CCCCC4)ccc23)cc1 (configuration not stated),·,·,·,·,·,-1.0
CCCCCCc1cc2cc(-c3nnc(-c4ccccc4OC)o3)c(=O)oc2cc1O,-4.6,3.2,13.1,3.3,13.0,230.1*
CCSC1=NSC2=NC(=O)/C(=C\c3coc4ccccc4c3=O)C(=N)N12,-11.2,14.6*,62.3*,25.2*,46.6*,184.9*
CN(C)S(=O)(=O)N1CCN(c2ccccc2Cl)CC1,-7.9,2.7,0.3,0.8,0.2,1.1
Cc1ccc(C(=O)NNC(=O)c2ccc(S(=O)(=O)N3CCCCC3)cc2)cc1,2.5,·,1.4,·,0.9,2.2
CCN(CC)c1ccc(/C=C2\SC(=O)N(C(C)C)C2=O)o1,10.2,9.2,-0.1,40.4*,-0.2,44.3
Cc1c(OCC(=O)N[C@@H](Cc2ccccc2)C(=O)O)ccc2c1oc(=O)c1ccccc12,-2.3,·,-0.2,·,0.3,-1.4
CCNC(=S)N(CCc1ccc(S(N)(=O)=O)cc1)C1CC(=O)N(c2ccccc2)C1=O (configuration not stated),-16.4,2.0,1.6,7.9,1.1,96.8*
CC1(c2ccc(OC(F)F)cc2)NC(=O)N(CC(=O)N2c3ccccc3NC(=O)C2(C)C)C1=O (configuration not stated),-5.4,·,5.3,·,4.3,7.3
CCCCCCc1cc2cc(-c3nnc(-c4cc(OC)c(OC)c(OC)c4)o3)c(=O)oc2cc1O,-0.9,0.7,3.3,-0.1,2.1,98.7*
O=c1[nH]cccc1-c1nc2ccccc2[nH]1,-7.6,·,0.5,·,2.1,3.3
CN1CCCN(S(=O)(=O)c2ccc3ccccc3c2)CC1,-3.6,·,-0.6,·,-0.6,0.1
CCN(CC)c1ccc2c(Cl)c(Br)c(=O)oc2c1,-21.6,1.1,62.5*,2.5,85.3*,37.1
CC(C)(Oc1ccc(Cl)cc1)C(=O)OCc1nc2ccsc2c(=O)[nH]1,-14.1,·,-1.7,·,-2.1,-2.2
CN(Cc1ccco1)C(=O)CSc1nc(C2CC2)n(-c2ccccc2)n1,·,·,·,·,·,-0.2
CCCCC1(C)OC(=O)C(=Cc2ccc(N(CC)CC)cc2)C(=O)O1 (configuration not stated),-13.6,0.0,0.1,-0.2,0.2,59.4*
c1ccc(COc2ncnc3c2ncn3CCCNC2CCN(Cc3ccccc3)CC2)cc1,·,·,·,·,·,-0.6
Cn1cc(/C=C2\SC(=S)N(NC(=O)c3ccccc3Cl)C2=O)c2ccccc21,-2.7,0.6,13.1,2.9,9.8,70.3*
Cc1cc(=O)[nH]c(SCC(=O)Nc2ccccc2C)n1,-2.6,1.4,0.9,19.5*,1.1,-1.4
O=C(CS(=O)(=O)c1cn(Cc2ccc(F)cc2)c2ccccc12)N1CCCCC1,-10.1,0.0,0.5,-1.0,0.1,0.9
COc1ccc2c(Cl)c(C(=O)N/N=C3\CCCC(=O)C3)sc2c1,-3.2,1.3,12.2,3.1,7.3,79.3*
CC(=O)Nc1cccc(C(=O)/C=C/c2ccc(/C=C/C(=O)c3cccc(NC(C)=O)c3)cc2)c1,-9.4,0.9,2.0,0.7,0.1,·

# From PubChem BioAssay
